According to ChEMBL document CHEMBL1772965, “Analogues and derivatives of oncrasin-1, a novel inhibitor of the C-terminal domain of RNA polymerase II and their antitumor activities” (J Med Chem, 2011):
Activity calls are given as the source filed them. No cut-off for these calls is given here.

Key:
[1] = Stability of compound at pH 9; type: physicochemical; details: buffer
H1299 = assay: Inhibition of RNA pol2 CTD phosphorylation in human H1299 cells at 1 uM after 12 hrs by Western blot analysis; type: cell-based
Outline: (§1)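 Cells were treated with 1 μM compound for 12 h and then analysed by Western blot. Phospho-CTD was detected with the H5 antibody (diluted 1:1000), and β-actin (1:1000) served as the loading reference.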

NCI-H157 [2] = assay: Antitumor activity against human NCI-H157 cells assessed as cell viability after 3 days by sulforhodamine B assay; type: functional, cell-based; details: NCI-H157, 72 h
Outline: (§2)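 Monolayer cultures were grown in RPMI-1640 or DMEM with 10% heat-inactivated fetal calf serum and penicillin/streptomycin, at 37°C and 5% CO2. Cells were exposed for 3 days to compound from 10−4.5 M (31.6 μM) down to 10−8 M (10 nM), with 1% DMSO as the control. Viability was read by sulforhodamine B. IC50 was the dose halving surviving cells versus control, run in quadruplicate and repeated at least three times.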

[3] = (§3) Antitumor activity against human H1299 cells assessed as cell viability after 3 days by sulforhodamine B assay; type: functional, cell-based; details: NCI-H1299, 72 h; outline: as §2
[4] = Stability of compound at pH 6; type: physicochemical; details: buffer
H460 = assay: Inhibition of RNA pol2 CTD phosphorylation in human H460 cells at 1 uM after 12 hrs by Western blot analysis; type: cell-based; outline: as §1
NCI-H157 [5] = assay: Inhibition of RNA pol2 CTD phosphorylation in human NCI-H157 cells at 1 uM after 12 hrs by Western blot analysis; type: cell-based; outline: as §1
[6] = Cytotoxicity against human T29 cells assessed as cell viability after 3 days by sulforhodamine B assay; type: cell-based; details: T29, 72 h; outline: as §2
[7] = (§4) Antitumor activity against human NCI-H322 cells assessed as cell viability after 3 days by sulforhodamine B assay; type: functional, cell-based; details: NCI-H322, 72 h; outline: as §2
[8] = Stability of compound at pH 2; type: physicochemical; details: buffer
[9] = Stability of compound at pH 4; type: physicochemical; details: buffer
[10] = Stability of compound at pH 7.4; type: physicochemical; details: buffer
NCI-H460 [11] = assay: Antitumor activity against human H460 cells assessed as cell viability after 3 days by sulforhodamine B assay; type: functional, cell-based; details: for IC50: NCI-H460, 72 h; outline: as §2
[12] = Cytotoxicity against mutant K-ras-transformed human T29Kt1 cells assessed as cell viability after 3 days by sulforhodamine B assay; type: functional, cell-based; details: T29Kt1, 72 h; outline: as §2
NCI-H460 [13] = assay: Cytotoxicity against human H460 cells assessed as cell viability after 3 days by sulforhodamine B assay; type: functional, cell-based; details: NCI-H460, 72 h; outline: as §2
NCI-H322 [14] = assay: Inhibition of RNA pol2 CTD phosphorylation in human NCI-H322 cells at 1 uM after 12 hrs by Western blot analysis; type: cell-based; outline: as §1
NCI-H1299 = assay: as §3; type: functional, cell-based; outline: as §2
NCI-H322 [15] = assay: as §4; type: functional, cell-based; outline: as §2

Stability [1] | IC50 (NCI-H157 [2]) [µM] | Stability [4] | Stability [8] | Stability [9] | Stability [10] | IC50 (NCI-H460 [11]) [µM] | Compound | inhibition (H1299) | IC50 [3] [µM] | inhibition (H460) | inhibition (NCI-H157 [5]) | IC50 [6] [µM] | IC50 [7] [µM] | IC50 [12] [µM] | IC50 (NCI-H460 [13]) [µM] | inhibition (NCI-H322 [14]) | Activity (NCI-H1299) | Activity (NCI-H322 [15]) | Activity (NCI-H460 [11])
Stable | ≤ 0.2 | Stable | Unstable | Stable | Stable | ≤ 0.2 | OCc1cn(Cc2cccc(F)c2)c2ccc(Cl)cc12 | inactive | ≥ 13 | Active | Active | 10 | ≥ 13 | 0.16 | 0.07 | inactive |  |  | 
Stable | ≤ 0.2 | Stable | Unstable | Stable | Stable | ≤ 0.2 | OCc1cn(Cc2cccc(Cl)c2)c2ccccc12 | inactive |  | Active | Dose-dependent effect | > 31.6 |  | 0.16 | 0.019 | inactive | Dose-dependent effect | Dose-dependent effect | Dose-dependent effect
Stable | ≤ 0.2 | Stable | Unstable | Stable | Stable | ≤ 0.2 | OCc1cn(Cc2ccc(Cl)cc2)c2ccccc12 | inactive |  | Active | Dose-dependent effect | > 31.6 |  | 0.079 | 0.016 | inactive | Dose-dependent effect | Dose-dependent effect | Dose-dependent effect
